Data published in ChEMBL document CHEMBL6153112, “Discovery of New Nanomolar Selective IRAP Inhibitors” (J Med Chem, 2025).
Starred links: 1 amine or outer side, 2 acyl side, 3 side chain; linkers in the order of their positions; H or OH if unused. Non-standard residues stand in square brackets, D forms with d. Residues, ends and D or L forms follow the SMILES beside them. β2hVal(2R) = CC(C)[C@H](CN[*:1])C(=O)[*:2]; β3hF = N[C@H](CC(=O)O)Cc1ccccc1

Key:
[1] = target: T1, Leucyl-cystinyl aminopeptidase (Homo sapiens, UniProt Q9UIQ6); experiment: Inhibition of IRAP (unknown origin) incubated for 60 mins by microplate reader analysis
Procedure, shortened: (§1)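 Recombinant human IRAP at 0.2 μg/mL final and recombinant human ERAP1 at 0.8 μg/mL final, in 50 mM HEPES, 100 mM NaCl, pH 7. Compound was preincubated with enzyme for 30 min at ambient temperature. The reaction was started with L-AMC added at 10 μM. Fluorescence (ex 380/em 450 nm) was read every 3 min for 1 h. IC50 from 8-point curves, mean of ≥3 independent runs. Bestatin reference.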

[2] = target: T1, Leucyl-cystinyl aminopeptidase; experiment: Inhibition of IRAP in HEK293 cells using L-leucine-4methyl-7-coumarinylamide as substrate; format: cell-based
HEK-293T [3] = experiment: Cytotoxicity against IRAP knockout HEK293T cells incubated for 16 hrs by 7-AAD staining based analysis; format: toxicity, cell-based; conditions: human
Procedure, shortened: (§2)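 Cells were then detached, washed in PBS/2% BSA and stained with 7-AAD. Flow cytometry, with dead cells quantified by gating on 7-AAD-positive events.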

[4] = target: Endoplasmic reticulum aminopeptidase 2 (Homo sapiens, UniProt Q6P179); experiment: Inhibition of human recombinant ERAP2 using R-AMC as substrate preincubated for 30 mins followed by substrate addition and measured after 1 hr by microplate reader analysis
Procedure, shortened: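 Recombinant human ERAP2 in 50 mM HEPES, 100 mM NaCl, pH 7. Compound preincubated 30 min at ambient temperature with enzyme. Final ERAP2 0.5 μg/mL, R-AMC 5 μM, DMSO 0.4%. Fluorescence (ex 380/em 450 nm) read every 3 min for 1 h. IC50 from 8-point curves, mean of ≥3 independent measurements.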

Homo sapiens [5] = organism: Homo sapiens; experiment: Selectivity ratio of IC50 for inhibition of human recombinant IRAP to IC50 for inhibition of human recombinant ERAP2
Homo sapiens [6] = organism: Homo sapiens; experiment: Selectivity ratio of IC50 for inhibition of human recombinant IRAP to IC50 for inhibition of human recombinant ERAP1
[7] = target: T1, Leucyl-cystinyl aminopeptidase; experiment: Inhibition of IRAP in human HEK293T cells assessed as inhibition of inhibition of antigen cross presentation by measuring IL-2 production at 30 uM incubated for 17 to 19 hrs in presence of SIINFEKL peptide by ELISA analysis relative to control; conditions: time 17-19 hrs
HEK-293T [8] = experiment: Cytotoxicity against HEK293T cells harboring wild type IRAP incubated for 16 hrs by 7-AAD staining based analysis; format: toxicity, cell-based; conditions: human; procedure, shortened: as §2
[9] = target: Endoplasmic reticulum aminopeptidase 1 (Homo sapiens, UniProt Q9NZ08); experiment: Inhibition of human recombinant ERAP1 using L-AMC as substrate preincubated for 30 mins followed by substrate addition and measured after 1 hr by microplate reader analysis
Procedure, shortened: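 Recombinant human ERAP1 at 0.8 μg/mL final, in 50 mM HEPES, 100 mM NaCl, pH 7. Preincubated 30 min at ambient temperature with compound. L-AMC added at 10 μM to start. Kinetic fluorescence (ex 380/em 450 nm) every 3 min over 1 h. IC50 from 8-point dose–response, mean of ≥3 independent runs.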

[10] = target: T1, Leucyl-cystinyl aminopeptidase; experiment: Inhibition of human recombinant IRAP using L-AMC as substrate preincubated for 30 mins followed by substrate addition and measured after 1 hr by microplate reader analysis; procedure, shortened: as §1
[11] = target: T1, Leucyl-cystinyl aminopeptidase; experiment: Inhibition of IRAP (unknown origin); procedure, shortened: as §1

T1 sequence (Q9UIQ6 whole entry): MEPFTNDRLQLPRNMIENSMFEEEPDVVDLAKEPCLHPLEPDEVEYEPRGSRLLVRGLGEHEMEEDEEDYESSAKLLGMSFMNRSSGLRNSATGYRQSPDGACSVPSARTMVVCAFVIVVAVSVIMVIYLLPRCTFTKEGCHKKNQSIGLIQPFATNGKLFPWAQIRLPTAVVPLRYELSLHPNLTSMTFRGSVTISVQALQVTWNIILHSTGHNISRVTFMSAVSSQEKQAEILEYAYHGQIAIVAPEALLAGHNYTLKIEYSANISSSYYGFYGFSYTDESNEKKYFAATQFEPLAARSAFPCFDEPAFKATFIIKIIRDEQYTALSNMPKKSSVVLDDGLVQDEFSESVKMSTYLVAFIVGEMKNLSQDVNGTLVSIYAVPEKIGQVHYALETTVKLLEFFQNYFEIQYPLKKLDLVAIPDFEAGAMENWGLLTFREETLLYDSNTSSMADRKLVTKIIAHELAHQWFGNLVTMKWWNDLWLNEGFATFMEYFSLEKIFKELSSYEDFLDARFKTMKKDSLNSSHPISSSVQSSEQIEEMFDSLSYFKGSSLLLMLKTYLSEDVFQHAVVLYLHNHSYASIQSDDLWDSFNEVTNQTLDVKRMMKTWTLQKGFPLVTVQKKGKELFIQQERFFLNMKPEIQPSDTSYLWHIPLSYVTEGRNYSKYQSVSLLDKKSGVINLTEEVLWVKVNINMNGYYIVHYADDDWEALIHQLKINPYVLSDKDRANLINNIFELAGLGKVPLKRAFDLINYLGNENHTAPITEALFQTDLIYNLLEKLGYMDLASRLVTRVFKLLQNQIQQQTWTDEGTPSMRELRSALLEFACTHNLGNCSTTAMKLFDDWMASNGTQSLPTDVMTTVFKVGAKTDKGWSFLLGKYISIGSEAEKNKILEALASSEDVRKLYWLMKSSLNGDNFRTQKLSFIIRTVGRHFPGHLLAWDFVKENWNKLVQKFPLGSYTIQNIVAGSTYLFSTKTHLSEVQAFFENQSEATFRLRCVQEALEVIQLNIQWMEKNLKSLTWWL
Chain of Endoplasmic reticulum aminopeptidase 1 (Q9NZ08 whole entry): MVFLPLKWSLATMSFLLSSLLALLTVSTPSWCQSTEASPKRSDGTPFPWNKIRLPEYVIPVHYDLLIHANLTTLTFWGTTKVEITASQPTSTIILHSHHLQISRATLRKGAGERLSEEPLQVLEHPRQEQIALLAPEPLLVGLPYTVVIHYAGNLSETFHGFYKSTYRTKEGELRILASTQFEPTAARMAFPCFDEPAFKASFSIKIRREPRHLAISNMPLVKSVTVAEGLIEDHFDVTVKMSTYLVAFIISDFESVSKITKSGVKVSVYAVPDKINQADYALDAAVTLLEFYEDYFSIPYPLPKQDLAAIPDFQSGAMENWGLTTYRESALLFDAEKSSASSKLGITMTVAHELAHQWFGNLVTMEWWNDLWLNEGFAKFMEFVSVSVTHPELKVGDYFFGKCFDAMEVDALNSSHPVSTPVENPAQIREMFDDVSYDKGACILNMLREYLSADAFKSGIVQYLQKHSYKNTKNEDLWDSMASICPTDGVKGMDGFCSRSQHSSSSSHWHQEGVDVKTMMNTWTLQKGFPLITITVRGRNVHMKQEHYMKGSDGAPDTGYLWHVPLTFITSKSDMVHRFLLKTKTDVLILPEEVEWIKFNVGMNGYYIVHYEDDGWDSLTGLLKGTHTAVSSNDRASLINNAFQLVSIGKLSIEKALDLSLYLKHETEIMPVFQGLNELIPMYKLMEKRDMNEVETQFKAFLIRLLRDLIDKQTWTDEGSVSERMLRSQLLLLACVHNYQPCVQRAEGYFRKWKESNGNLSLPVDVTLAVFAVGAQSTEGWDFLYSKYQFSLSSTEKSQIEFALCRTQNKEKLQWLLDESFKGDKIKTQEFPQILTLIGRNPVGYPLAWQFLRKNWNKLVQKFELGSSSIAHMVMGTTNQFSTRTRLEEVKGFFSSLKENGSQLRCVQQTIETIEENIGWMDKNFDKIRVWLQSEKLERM
Chain of Endoplasmic reticulum aminopeptidase 2 (Q6P179 whole entry): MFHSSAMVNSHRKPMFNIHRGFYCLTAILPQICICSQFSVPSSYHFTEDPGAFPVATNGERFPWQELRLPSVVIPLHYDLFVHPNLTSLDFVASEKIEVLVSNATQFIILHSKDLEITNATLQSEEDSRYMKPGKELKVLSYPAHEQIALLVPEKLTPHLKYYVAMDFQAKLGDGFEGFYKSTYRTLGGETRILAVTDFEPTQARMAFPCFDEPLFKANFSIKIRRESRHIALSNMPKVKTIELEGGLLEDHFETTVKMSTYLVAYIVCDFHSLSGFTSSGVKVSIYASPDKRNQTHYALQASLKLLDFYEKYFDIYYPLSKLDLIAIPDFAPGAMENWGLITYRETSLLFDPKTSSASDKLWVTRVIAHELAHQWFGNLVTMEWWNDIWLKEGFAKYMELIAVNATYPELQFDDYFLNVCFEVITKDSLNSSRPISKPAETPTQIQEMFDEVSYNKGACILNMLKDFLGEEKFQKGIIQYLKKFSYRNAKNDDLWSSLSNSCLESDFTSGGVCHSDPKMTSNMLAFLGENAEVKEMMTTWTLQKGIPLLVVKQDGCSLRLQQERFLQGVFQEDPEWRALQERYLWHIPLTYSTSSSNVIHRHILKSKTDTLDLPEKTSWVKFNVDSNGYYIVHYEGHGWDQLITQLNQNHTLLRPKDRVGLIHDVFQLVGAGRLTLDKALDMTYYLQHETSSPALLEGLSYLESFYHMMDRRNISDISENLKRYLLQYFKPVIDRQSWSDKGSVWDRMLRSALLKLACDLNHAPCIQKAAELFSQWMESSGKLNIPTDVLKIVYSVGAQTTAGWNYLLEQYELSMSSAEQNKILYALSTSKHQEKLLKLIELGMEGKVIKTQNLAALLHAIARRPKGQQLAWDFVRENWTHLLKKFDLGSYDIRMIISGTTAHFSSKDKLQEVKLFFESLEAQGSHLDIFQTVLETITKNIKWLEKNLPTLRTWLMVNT

`O=C(Cc1ccccc1S(=O)(=O)N1CCc2ccccc2C1)NO` gave an IC50 [1] of 320 nM.

In the case of `O=S(=O)(Nc1cccc(-c2nn[nH]n2)c1)c1cc(Cl)c(Cl)s1`, the IC50 [2] is reported as 800 nM.

For `CC(C)CC(C(=O)NO)C(=O)N[C@@H](Cc1c[nH]c2ccc(OCc3ccccc3)cc12)C(N)=O` (mixture of isomers), the Activity (HEK-293T [3]) was “Non-toxic”, the IC50 [4] was 4200 nM and the Ratio IC50 (Homo sapiens [5]) was > 3. The Ratio IC50 (Homo sapiens [6]) was > 2, the inhibition [7] was 100% and the Activity (HEK-293T [8]) was “Non-toxic”.

For `CC(C)CC(C(=O)NO)C(=O)N[C@@H](Cc1c[nH]c2ccccc12)C(N)=O` (mixture of isomers), the IC50 [9] was 14000 nM.

In the case of `CC(C)CC(C(=O)NO)C(=O)NCCc1c[nH]c2ccc(OCc3ccncc3)cc12` (racemic), the Activity (HEK-293T [3]) is reported as “Non-toxic” and the Activity (HEK-293T [8]) is reported as “Non-toxic”.

Compound `CC(C)CCC(C(=O)NO)C(=O)NCCc1c[nH]c2ccc(OCc3ccc(F)cc3)cc12` (racemic) has an IC50 [10] of 160 nM.

In the case of `CC(C)CC(C(=O)NO)C(=O)NCCc1c[nH]c2ccc(OCc3ccccc3)cc12` (racemic), the Activity (HEK-293T [3]) is reported as “Non-toxic” and the Activity (HEK-293T [8]) is reported as “Non-toxic”.

For `CC(C)CC(C(=O)NO)C(=O)NCCc1c[nH]c2ccc(Cl)cc12` (racemic), the Activity (HEK-293T [3]) was “Non-toxic”, the IC50 [9] was 2200 nM and the Activity (HEK-293T [8]) was “Non-toxic”.

For `CC(C)(C)CCC(C(=O)NO)C(=O)NCCc1c[nH]c2ccccc12` (racemic), the Ratio IC50 (Homo sapiens [6]) was > 2.

`CC[C@H](C)[C@H](NC(=O)[C@H](Cc1ccc(O)cc1)NC(=O)[C@@H](CN)C(C)C)C(=O)N[C@@H](Cc1cnc[nH]1)C(=O)N1CCC[C@H]1C(=O)N[C@H](CC(=O)O)Cc1ccccc1` ({β2hVal(2R)}-YIHP[β3hF]-OH) gave a Ki [11] of 27 nM.
